Source: PubChem BioAssay
Compounds with a hit are over-represented: about 3.4% of the library has one in this group of screens.
Arr AP2 block: inhibitors of beta-arrestin/AP2 binding, primary screen, biochemical, GPCR trafficking, flow cytometry. inhibition, % at 10 µM. FITC-arrestin peptide / GST-AP2 beads; AP2 beta2 appendage carries R879A mutation. 0.31% of 340,000 active. beta-arrestin 1 C-terminal peptide binding to AP2 beta2-adaptin appendage (human);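 active means inhibition above a set limit, near 3 SD of compounds lacking own fluorescence, cut at about 54% in these data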;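 further: plate controls were DMSO wells for no effect and 5 µM unlabelled arrestin peptide for full effect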
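system = GST-tagged AP2 beta2-adaptin appendage (R879A) on 4 µm glutathione beads | reagent = FITC-labelled arrestin peptide probe, 50 nM final | schedule = compound with beads 12 min RT, then probe 1 h RT | signal = HyperCyt-sampled flow cytometry, FL1 channel, ex 488/em 535 nm | read-out = percent response from loss of bead-bound FITC fluorescence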
APOBEC3A inh: APOBEC3A ssDNA deaminase inhibitors, primary screen, selectivity assay for APOBEC3G inhibitor project, biochemical, FAM/TAMRA oligo cleavage fluorescence; recombinant A3A, FAM/TAMRA ssDNA deamination fluorescence; inhibition, % at 20 µM; 0.41% of 330,000 active; AID 493011, 2011;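 active means at least 40% inhibition at 20 µM here, with at most 30% in a related deaminase screen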;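 further: plate controls were A3A with DMSO for no effect and wells lacking A3A enzyme for full effect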
UCH37 inh: inhibitors of human UCH37 deubiquitinase, primary screen, biochemical, Ub-AMC cleavage, fluorescence. purified proteasome/UCH37. Ubiquitin carboxyl-terminal hydrolase isozyme L5 (Homo sapiens), Q9Y5K5. inhibition, % (test concentration not listed). 0.33% of 330,000 active;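 active means mean inhibition over replicate wells above about 20%, limit read from the data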;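 further: 0% = compound-free wells with enzyme and 100% = wells lacking proteasome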
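System: Proteasome-associated human UCH37 deubiquitinase; Input: 0.15 nM proteasome in added enzyme buffer; Also added: Ub-AMC substrate from 1 µM stock; Incubation: 30 min compound-proteasome preincubation then 25 min substrate reaction, room temperature; Detection: fluorescence, ex 355 nm, em 460 nm; Read-out: % inhibition of Ub-AMC cleavage fluorescence; Benchmarks: no-proteasome and no-compound wells.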
PolyA inh: polyadenylation inhibitors in yeast reporter cells, primary screen, luminescence, S. cerevisiae. S. cerevisiae SKY197-pL101 polyadenylation reporter, beta-gal luminescence; efflux-impaired pdr1/pdr3 knockout yeast; score 100 = 6 SD above DMSO. activity score, % at 12 µM. 0.02% of 300,000 active. AID 1875, 2009;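 active means lowest replicate activity score at least 50, where 100 means six control SD above control mean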;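 further: yeast exposed to compound for 9 h at 30 °C; higher score means more reporter readthrough which indicates perturbed polyadenylation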
APOBEC3G inh: APOBEC3G DNA deaminase inhibitors, primary screen, biochemical, fluorescence, single-stranded DNA substrate, uHTS; inhibition, % at 20 µM; AID 493012, 2011; recombinant A3G, ssDNA deamination FAM/TAMRA fluorescence; 0.28% of 330,000 active;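 active means inhibition of at least 40% at 20 µM, with no more than 30% in the related APOBEC3A deaminase screen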;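 further: plate controls were DMSO wells with A3G for no effect and wells lacking A3G enzyme for full effect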
Target sequence (Q9HC16 whole entry, looked up): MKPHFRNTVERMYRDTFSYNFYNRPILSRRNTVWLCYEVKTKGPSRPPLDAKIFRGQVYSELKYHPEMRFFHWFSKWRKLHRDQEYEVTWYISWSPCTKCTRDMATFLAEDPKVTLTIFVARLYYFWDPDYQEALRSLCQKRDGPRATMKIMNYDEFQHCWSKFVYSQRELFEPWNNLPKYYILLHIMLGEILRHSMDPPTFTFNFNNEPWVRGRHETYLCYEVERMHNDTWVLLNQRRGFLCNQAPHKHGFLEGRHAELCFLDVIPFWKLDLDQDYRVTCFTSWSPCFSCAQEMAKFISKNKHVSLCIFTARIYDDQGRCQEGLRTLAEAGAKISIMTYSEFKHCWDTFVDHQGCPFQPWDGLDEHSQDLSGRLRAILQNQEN
AHR activator: AHR activators, primary screen, cell-based, luminescence, luciferase reporter, human | activation, % at 5 µM | AHR-responsive luciferase reporter cells | Aryl hydrocarbon receptor (Homo sapiens), P35869 | 2.5% of 320,000 active; in the data active means activation above about 47%;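 further: 0% = vehicle wells and 100% = reference agonist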
UCH37 reconfirm: retest of human UCH37 deubiquitinase inhibitors, confirmation, biochemical, Ub-AMC cleavage rate, fluorescence; Proteasome-bound UCH37; inhibition, % at 20 µM; AID 624100, 2012; 27% of 480 active; shares compounds with UCH37 inh;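 active means average inhibition over replicates above about 50%, so the earlier screening hit is confirmed, limit read from the data; inactive means the rest, counted as false positives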;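 further: based on cleavage rate fitted by regression over a 30 min kinetic read; 0% = proteasome plus Ub-AMC and 100% = Ub-AMC without proteasome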
Numbers without * were called inactive; · = not tested or not shown.

SMILES | Arr AP2 block | APOBEC3A inh | UCH37 inh | PolyA inh | APOBEC3G inh | AHR activator | UCH37 reconfirm
Nc1ccc2c(c1)C(=O)C(=O)c1ccccc1-2 | 25 | 6 | 99* | 5 | 16 | -16 | 101*
N#CC(=NNc1ccccc1)C(=N)N1CCCCC1 | · | · | 14 | · | · | · | ·
CC(=NNC(=O)Nc1ccccc1)c1ccc(C)cc1 | · | · | 2 | · | · | · | ·
Cc1ccc(NC2=C(N3CCOCC3)C(=O)c3ccccc3C2=O)cc1 | -13 | 0 | 28* | -30 | -3 | -6 | 26
O=C(COC(=O)c1ccc([N+](=O)[O-])o1)NC1CCCCC1 | -10 | 4 | 26* | · | -4 | -1 | 19
Cc1ccc(C(=O)ONc2ccc(N=NC(=O)c3ccccc3O)cc2)cc1 | 6 | -5 | 27* | -10 | -7 | 6 | 31
CN1/C(=C/C=NNC(=O)c2ccc([N+](=O)[O-])cc2)C(C)(C)c2ccccc21 | · | · | 9 | · | · | · | ·
O=S(=O)(O)c1cc(O)c(N=Nc2ccc(O)cc2O)c2ccccc12 | 12 | · | 31* | · | · | · | 51*
O=C1NNC(c2ccccc2)=N/C1=C\c1ccccc1Cl | -5 | · | 34* | · | · | · | 74*
COc1ccc(C2/C(=C(\O)c3ccc(OC)c(Cl)c3)C(=O)C(=O)N2CCN(C)C)cc1 (stereo unspecified) | 7 | -2 | 34* | -3 | -2 | -9 | 14
Cc1c(/C(O)=C2\C(=O)C(=O)N(CCCN(C)C)C2c2cccs2)cnn1-c1ccccc1 (stereo unspecified) | 29 | · | 35* | · | · | · | 2
CC(OC(=O)c1ccc([N+](=O)[O-])s1)C(=O)Nc1ncc(Cl)cc1Cl (stereo unspecified) | -13 | 3 | 58* | -16 | 1 | 3 | 4
C=CCc1cccc(C=NNC(=O)C[n+]2ccccc2)c1O | · | · | 7 | · | · | · | ·
COc1cc(/C=C(\C#N)c2nc3ccccc3[nH]2)cc(OC)c1O | 10 | · | 8 | 22 | · | 15 | ·
Cc1nnsc1C(=O)NN=Cc1cccc(C(F)(F)F)c1 | · | · | 5 | · | · | · | ·
Cn1cnc([N+](=O)[O-])c1S(=O)(=O)c1ccc(Cl)cc1 | 26 | · | 49* | -28 | · | · | 13
O=C1C2C3CCCC3=C3CCCC3C2C(=O)N1c1ccc(Cl)cc1 (stereo unspecified) | 10 | 0 | 63* | 9 | -3 | 47 | 75*
O=C1CN(c2cc(Cl)cc(Cl)c2)C(=O)CN1N=Cc1cccnc1 | · | · | 3 | · | · | · | ·
CCC(C)(C)c1ccc(OCCCC[n+]2cccc(C)c2C)c(C(C)(C)CC)c1 | 9 | -2 | 38* | -17 | -9 | 0 | 59*
Cc1c(Cl)cccc1NC(=O)CCC(=O)NN=Cc1ccc[nH]1 | · | · | 4 | · | · | · | ·
NC(=O)N/N=C\c1cc(Br)ccc1O | -3 | 2 | · | -13 | 0 | 28 | ·
CCCCCc1ccc(OCCC[n+]2ccccc2)c(CCCCC)c1 | 10 | 3 | 30* | -7 | -1 | -1 | 36
C[N+](C)(C)CC(=O)NN=Cc1c2ccccc2cc2ccccc12 | · | · | 1 | · | · | · | ·
